pIC50: −log10 of the molar value. Each block holds one compound with its values, some of them ahead of it.
Columns and labels:
[1] = biological target: Protein farnesyltransferase (Bos taurus, UniProt P29702+P49355); experiment: In vitro inhibition of bovine Farnesyl transferase; format: protein-complex assay
Summary of the method: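 Purified bovine FPTase, assayed as in ref 15, with dansyl-GCVLS peptide and FPP as substrates, both at […].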

[2] = biological target: T1, Protein farnesyltransferase (Bos taurus) (UniProt P29702+P49355); experiment: Inhibition of FPTase at 100 nM using 20 uM FPP as substrate; format: protein-complex assay
Summary of the method: (§1)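 FPP-dependence study using purified bovine FPTase. Dansyl-GCVLS peptide was held at a fixed level of […] while FPP concentration was varied. Inhibitor was tested at a single fixed concentration, and the read-out was percent inhibition of farnesylation.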

[3] = biological target: T1, Protein farnesyltransferase (Bos taurus); experiment: Inhibition of FPTase at 100 nM using 10 uM FPP as substrate; format: protein-complex assay; summary of the method: as §1
[4] = biological target: T1, Protein farnesyltransferase (Bos taurus); experiment: Inhibition of FPTase at 100 nM using 20 uM Dansyl-GCVLS; format: protein-complex assay
Summary of the method: (§2)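 Peptide-dependence study using purified bovine FPTase. Dansyl-GCVLS substrate concentration was varied with the inhibitor at a single fixed concentration, and activity was reported as percent enzyme inhibition.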

[5] = biological target: T1, Protein farnesyltransferase (Bos taurus); experiment: Inhibition of FPTase at 100 nM using 5 uM FPP as substrate; format: protein-complex assay; summary of the method: as §1
[6] = biological target: T1, Protein farnesyltransferase (Bos taurus); experiment: Inhibition of FPTase at 100 nM using 5 uM Dansyl-GCVLS; format: protein-complex assay; summary of the method: as §2
[7] = biological target: T1, Protein farnesyltransferase (Bos taurus); experiment: Inhibition of FPTase at 100 nM using 10 uM Dansyl-GCVLS; format: protein-complex assay; summary of the method: as §2
[8] = biological target: T1, Protein farnesyltransferase (Bos taurus); experiment: Inhibition of FPTase at 100 nM using 2 uM FPP as substrate; format: protein-complex assay; summary of the method: as §1
[9] = biological target: T1, Protein farnesyltransferase (Bos taurus); experiment: Inhibition of FPTase at 100 nM using 1 uM Dansyl-GCVLS; format: protein-complex assay; summary of the method: as §2
[10] = biological target: T1, Protein farnesyltransferase (Bos taurus); experiment: Inhibition of FPTase at 100 nM using 0.5 uM FPP as substrate
[11] = biological target: Protein farnesyltransferase (Homo sapiens, UniProt P49354+P49356); experiment: Inhibition of farnesylation of H-Ras in DLD-1 cells; format: functional, cell-based
[12] = biological target: T1, Protein farnesyltransferase (Bos taurus); experiment: Inhibition of FPTase at 100 nM using 0.5 uM Dansyl-GCVLS; format: protein-complex assay; summary of the method: as §2
[13] = biological target: T1, Protein farnesyltransferase (Bos taurus); experiment: Inhibition of FPTase at 100 nM using 2 uM Dansyl-GCVLS; format: protein-complex assay; summary of the method: as §2
[14] = biological target: T1, Protein farnesyltransferase (Bos taurus); experiment: Inhibition of FPTase at 10 nM using 5 uM FPP as substrate; format: protein-complex assay; summary of the method: as §1
[15] = biological target: T1, Protein farnesyltransferase (Bos taurus); experiment: Inhibition of FPTase at 10 nM using 20 uM Dansyl-GCVLS; format: protein-complex assay; summary of the method: as §2
[16] = biological target: T1, Protein farnesyltransferase (Bos taurus); experiment: Inhibition of FPTase at 10 nM using 0.5 uM FPP as substrate; format: protein-complex assay; summary of the method: as §1
[17] = biological target: T1, Protein farnesyltransferase (Bos taurus); experiment: Inhibition of FPTase at 10 nM using 0.5 uM Dansyl-GCVLS; format: protein-complex assay; summary of the method: as §2
[18] = biological target: T1, Protein farnesyltransferase (Bos taurus); experiment: Inhibition of FPTase at 10 nM using 1 uM Dansyl-GCVLS; format: protein-complex assay; summary of the method: as §2
[19] = biological target: T1, Protein farnesyltransferase (Bos taurus); experiment: Inhibition of FPTase at 10 nM using 20 uM FPP as substrate; format: protein-complex assay; summary of the method: as §1
[20] = biological target: T1, Protein farnesyltransferase (Bos taurus); experiment: Inhibition of FPTase at 10 nM using 2 uM FPP as substrate; format: protein-complex assay; summary of the method: as §1
[21] = biological target: T1, Protein farnesyltransferase (Bos taurus); experiment: Inhibition of FPTase at 10 nM using 1 uM FPP as substrate; format: protein-complex assay; summary of the method: as §1
[22] = biological target: T1, Protein farnesyltransferase (Bos taurus); experiment: Inhibition of FPTase at 10 nM using 2 uM Dansyl-GCVLS; format: protein-complex assay; summary of the method: as §2
[23] = biological target: T1, Protein farnesyltransferase (Bos taurus); experiment: Inhibition of FPTase at 10 nM using 10 uM FPP as substrate; format: protein-complex assay; summary of the method: as §1
[24] = biological target: T1, Protein farnesyltransferase (Bos taurus); experiment: Inhibition of FPTase at 10 nM using 10 uM Dansyl-GCVLS; format: protein-complex assay; summary of the method: as §2

- pIC50 [1]: < 5.00
SMILES: CC(C)=CCC/C(C)=C/CC/C(C)=C/CC(NCc1cncn1C)C(=O)NCc1ccccc1 (stereo not drawn)

- pIC50 [1]: 6.15
SMILES: CC(C)=CCC/C(C)=C/CC/C(C)=C/CC1C(=O)N(Cc2ccccc2)C(=O)N1Cc1cncn1C (stereo not drawn)

- pIC50 [1]: 6.17
- pIC50 [11]: 6.00
SMILES: CC(C)=CCC/C(C)=C/CC/C(C)=C/CC(C(=O)NCc1ccccc1)N(Cc1cncn1C)S(=O)(=O)c1ccccc1 (stereo not drawn)

- inhibition [14]: 38%
- inhibition [15]: 3%
- inhibition [16]: 54%
- pIC50 [1]: 8.22
- inhibition [17]: 49%
- inhibition [18]: 41%
- inhibition [19]: 32%
- inhibition [20]: 42%
- inhibition ([6]; 10 nM, in the assay text read “10 nM” for “100 nM”): 27%
- inhibition [21]: 55%
- inhibition [22]: 38%
- inhibition [23]: 36%
- pIC50 [11]: 6.00
- inhibition [24]: 14%
SMILES: CC(C)=CCC/C(C)=C/CC/C(C)=C/CC(NCc1cncn1Cc1ccc(C#N)cc1)C(=O)NCc1ccccc1 (stereo not drawn)

The remaining lines, values behind:

SMILES: CC(C)=CCC/C(C)=C/CC/C(C)=C/CC(C(=O)N[C@@H](Cc1ccccc1)C(=O)O)P(=O)(O)O (stereo partly drawn)
- inhibition [2]: 10%
- inhibition [3]: 9%
- inhibition [4]: 38%
- pIC50 [1]: 7.08
- inhibition [5]: 9%
- inhibition ([5]; in the assay text read “1 uM FPP” for “5 uM FPP”): 72%
- inhibition [6]: 34%
- inhibition [7]: 33%
- inhibition [8]: 37%
- inhibition [9]: 42%
- inhibition [10]: 80%
- pIC50 [11]: < 5.00
- inhibition [12]: 43%
- inhibition [13]: 41%

SMILES: CC(C)=CCC/C(C)=C/CC/C(C)=C/CC(C(=O)N[C@@H](Cc1ccccc1)C(=O)O)N(Cc1cncn1C)S(=O)(=O)c1ccccc1 (stereo partly drawn)
- pIC50 [1]: 6.33
- pIC50 [11]: 5.00

SMILES: CC(C)=CCC/C(C)=C/CC/C(C)=C/CC(NCc1cncn1Cc1ccc(C#N)cc1)C(=O)N[C@@H](Cc1ccccc1)C(=O)O (stereo partly drawn)
- pIC50 [11]: 5.30

SMILES: CC(C)=CCC/C(C)=C/CC/C(C)=C/CC(C(=O)NCc1ccccc1)N(Cc1cncn1Cc1ccc(C#N)cc1)S(=O)(=O)c1ccccc1 (stereo not drawn)
- pIC50 [1]: 7.40
- pIC50 [11]: < 5.00

SMILES: CC(C)=CCC/C(C)=C/CC/C(C)=C/CC1C(=O)N(Cc2ccccc2)C(=O)N1Cc1cncn1Cc1ccc(C#N)cc1 (stereo not drawn)
- pIC50 [1]: 6.70

Reference: ChEMBL document CHEMBL1136707, “From pure FPP to mixed FPP and CAAX competitive inhibitors of farnesyl protein transferase” (Bioorg Med Chem Lett, 2003)
